Measurements from publication PMC6424611 (Journal of molecular biology, 2019).
Where no end group is shown, it is not given here. The star is where a group is joined. Biotin = O=C1N[C@H]2[C@H](CS[C@H]2CCCCC(=O)*)N1; TTDS = NCCCOCCOCCOCCCNC(=O)CCC(=O)*

How the values were obtained:
HTRA1 PDZ = HTRA1 PDZ (Homo sapiens, UniProt Q92743); experiment: surface plasmon resonance; assay type: binding; details: internal standard; biotinylated HPV16 E6 peptide immobilized; steady state
Summary of the method: (§1)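 Biacore SPR on a CM5 chip. Streptavidin was immobilized by EDC coupling, then biotinylated HPV16 E6 peptide was captured and extensively washed. Tandem Ni/MBP-purified MBP-PDZ domains were then injected. The E6 peptide served as an internal standard.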

GOPC PDZ = GOPC PDZ (Homo sapiens, UniProt Q9HD26); experiment: surface plasmon resonance; assay type: binding; details: internal standard; biotinylated HPV16 E6 peptide immobilized; steady state
PARD3B-1 PDZ [1] = molecular target: T1, PARD3B-1 PDZ (Homo sapiens, UniProt Q8TEW8); experiment: surface plasmon resonance; assay type: binding; details: internal standard; biotinylated HPV16 E6 peptide immobilized; steady state
T1 sequence (Q8TEW8 201-289 limits assumed): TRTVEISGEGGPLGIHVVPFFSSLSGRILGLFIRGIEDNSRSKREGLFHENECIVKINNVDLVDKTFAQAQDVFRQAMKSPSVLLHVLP
Summary of the method: as §1

GRID2IP-2 PDZ [2] = molecular target: T2, GRID2IP-2 PDZ (Homo sapiens, UniProt A4D2P6); experiment: surface plasmon resonance; assay type: binding; details: internal standard; biotinylated HPV16 E6 peptide immobilized; steady state
T2 sequence (A4D2P6 279-356 limits assumed): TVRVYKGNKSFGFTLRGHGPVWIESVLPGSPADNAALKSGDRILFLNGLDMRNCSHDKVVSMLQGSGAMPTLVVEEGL
Summary of the method: as §1

MAST1 PDZ = molecular target: T3, MAST1 PDZ (Homo sapiens, UniProt Q9Y2H9); experiment: surface plasmon resonance; assay type: binding; details: internal standard; biotinylated HPV16 E6 peptide immobilized; steady state
T3 sequence (Q9Y2H9 967-1055 limits assumed): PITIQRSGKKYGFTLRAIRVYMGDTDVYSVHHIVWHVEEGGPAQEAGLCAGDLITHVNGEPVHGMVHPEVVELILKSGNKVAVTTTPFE
Summary of the method: as §1

GORASP2 PDZ = experiment: surface plasmon resonance; assay type: binding, human; details: internal standard; biotinylated HPV16 E6 peptide immobilized; steady state
Summary of the method: as §1

SNTG2 PDZ = molecular target: T4, SNTG2 PDZ (Homo sapiens, UniProt Q9NY99); experiment: surface plasmon resonance; assay type: binding; details: internal standard; biotinylated HPV16 E6 peptide immobilized; steady state
T4 sequence (Q9NY99 73-156 limits assumed): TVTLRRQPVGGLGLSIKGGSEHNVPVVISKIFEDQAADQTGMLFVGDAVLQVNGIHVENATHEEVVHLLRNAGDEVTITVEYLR
Summary of the method: as §1

SNX27 PDZ [3] = molecular target: T5, SNX27 PDZ (Homo sapiens, UniProt Q96L92); experiment: surface plasmon resonance; assay type: binding; details: internal standard; biotinylated HPV16 E6 peptide immobilized; steady state
PDZD7-3 PDZ = molecular target: T6, PDZD7-3 PDZ (Homo sapiens, UniProt Q9H5P4); experiment: surface plasmon resonance; assay type: binding; details: internal standard; biotinylated HPV16 E6 peptide immobilized; steady state
T6 sequence (Q9H5P4 862-934 limits assumed): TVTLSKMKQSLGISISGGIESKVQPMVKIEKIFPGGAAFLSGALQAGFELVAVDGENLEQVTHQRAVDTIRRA
Summary of the method: as §1

ARHGEF12 = experiment: NanoBiT protein-protein interaction assay; assay type: cell-based, human; details: RSK1–ARHGEF12 sensor, 20 ng/ml EGF, serum-starved HEK293T, 60 min
Summary of the method: (§2)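 Full-length RSK1 (N-terminal SmBiT) is paired with an N-terminal LgBiT fusion of the partner: ARHGEF12 isoform 2, GOPC isoform 2, PARD3B 1–913, or SYNJ2BP. Sensors are transiently co-expressed in HEK293T cells, which are serum-starved for 20 h from 4 h post-transfection and assayed with Nano-Glo at 24 h. Steady-state signal is referenced to the wild-type pair. For the EGF response (20 ng/ml, 60 min), signal is normalized to initial luminescence and to unstimulated furimazine decay. At least 6 replicates.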

SYNJ2BP = experiment: NanoBiT protein-protein interaction assay; assay type: cell-based, human; details: RSK1–SYNJ2BP sensor, 20 ng/ml EGF, serum-starved HEK293T, 60 min
Summary of the method: as §2

ERK2 = experiment: NanoBiT protein-protein interaction assay; assay type: cell-based; details: RSK1–ERK2 sensor, 20 ng/ml EGF, serum-starved HEK293T, 60 min
Summary of the method: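 Full-length RSK1 carries an N-terminal SmBiT tag, and full-length ERK2 is fused to LgBiT. HEK293T cells (DMEM, 10% FBS) are seeded at 2×10^4/well 24 h before FuGene HD co-transfection, then starved for 20 h in CO2-independent medium from 4 h post-transfection. After 20 ng/ml EGF, Nano-Glo luminescence is followed for 60 min and normalized to initial signal and to furimazine decay in unstimulated cells. At least 6 biological replicates.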

GOPC = experiment: NanoBiT protein-protein interaction assay; assay type: cell-based, human; details: RSK1–GOPC sensor, 20 ng/ml EGF, serum-starved HEK293T, 60 min
Summary of the method: as §2

PARD3B = experiment: NanoBiT protein-protein interaction assay; assay type: cell-based, human; details: RSK1–PARD3B sensor, 20 ng/ml EGF, serum-starved HEK293T, 60 min
Summary of the method: as §2

MAGI1 = experiment: NanoBiT protein-protein interaction assay; assay type: cell-based, human; details: RSK1–MAGI1 sensor, 20 ng/ml EGF, serum-starved HEK293T, 60 min
Summary of the method: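 Full-length RSK1 (N-terminal SmBiT) is co-expressed with full-length MAGI1–LgBiT in HEK293T cells by FuGene HD transfection, then serum-starved for 20 h in CO2-independent medium. Cells are read with Nano-Glo 24 h post-transfection. Steady-state luminescence of mutant sensors is referenced to the wild-type pair. For the 20 ng/ml EGF response, signal is followed for 60 min and normalized to initial luminescence and to furimazine decay in unstimulated cells. At least 6 biological replicates.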

[4] = system: first PDZ domain of NHERF (EBP50); experiment: holdup assay; assay type: binding, human
[5] = system: first PDZ domain of Scribble; experiment: holdup assay; assay type: binding, human
ARHGEF12 PDZ = molecular target: T7, ARHGEF12 PDZ (Homo sapiens, UniProt Q9NZN5); experiment: holdup assay; assay type: binding; details: words
T7 sequence (Q9NZN5 72-151 limits assumed): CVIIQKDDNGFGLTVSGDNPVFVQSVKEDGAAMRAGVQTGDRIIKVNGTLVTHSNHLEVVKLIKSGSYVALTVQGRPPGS
Summary of the method: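 Automated holdup against N-terminally biotinylated (TTDS linker) RSK1 725–735 peptides, unphosphorylated and phosphorylated, in triplicate. PDZome v2 clones were codon-optimized and expressed in E. coli, with soluble lysate adjusted to ~4 μM. BI is the PDZ fraction depleted from the fluid phase.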

GRID2IP-2 PDZ [6] = molecular target: T2, GRID2IP-2 PDZ; experiment: holdup assay; assay type: binding; details: words; GRID2IP
Summary of the method: (§3)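 Automated holdup in triplicate measured biotinylated (N-terminal TTDS linker) RSK1 725–735 peptides, unphosphorylated or phosphorylated, against E. coli-expressed PDZome v2 domains. Soluble lysate was adjusted to ~4 μM, giving 255 domains for the unphosphorylated and 252 for the phosphorylated peptide. Binding intensity (BI) is the fraction of PDZ depleted from the fluid phase. BI 0.2 was the high-confidence threshold.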

SNX27 PDZ [7] = molecular target: T5, SNX27 PDZ; experiment: holdup assay; assay type: binding; details: words
PARD3B-1 PDZ [8] = molecular target: T1, PARD3B-1 PDZ; experiment: holdup assay; assay type: binding; details: words; PARD3B
Summary of the method: as §3

RhoA = experiment: G-LISA RhoA activation assay; assay type: cell-based; details: ARHGEF12 mutants, n=4

Sequence of HTRA1 PDZ (Q92743 365-467 limits assumed): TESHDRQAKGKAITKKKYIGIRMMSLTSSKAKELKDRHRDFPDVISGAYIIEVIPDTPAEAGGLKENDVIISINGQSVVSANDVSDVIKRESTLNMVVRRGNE

CC(C)C[C@H](NC(=O)[C@H](CCC(N)=O)NC(=O)[C@@H](NC(=O)[C@H](CCC(=O)O)NC(=O)[C@H](CCCNC(=N)N)NC(=O)[C@H](CCCNC(=N)N)NC(=O)[C@@H](NC(=O)[C@H](CCCNC(=N)N)NC(=O)[C@H](CO)NC(=O)[C@@H](N)CO)[C@@H](C)O)[C@@H](C)O)C(=O)O [HPV16 E6]
KD, SPR, HPV16 E6 (HTRA1 PDZ): no binding
KD, SPR, HPV16 E6 (GOPC PDZ): no binding
KD, SPR, HPV16 E6 (PARD3B-1 PDZ [1]): no binding
KD, SPR, HPV16 E6 (GRID2IP-2 PDZ [2]): no binding
KD, SPR, HPV16 E6 (MAST1 PDZ): no binding
KD, SPR, HPV16 E6 (GORASP2 PDZ): no binding
KD, SPR, HPV16 E6 (SNTG2 PDZ): no binding
KD, SPR, HPV16 E6 (SNX27 PDZ [3]): no binding
KD, SPR, HPV16 E6 (PDZD7-3 PDZ): no binding

EGF: epidermal growth factor (Sigma-Aldrich), 20 ng/ml (NSDSECPLSHDGYCLHDGVCMYIEALDKYACNCVVGYIGERCQYRDLKWWELR; UniProt P01133 971-1023, looked up)
change in luminescence after EGF (ARHGEF12): decrease in luminescence
change in luminescence after EGF (SYNJ2BP): increased luminescence
change in luminescence after EGF (ERK2): time-modulated decrease of the luminescence signal
change in luminescence after EGF (GOPC): decrease in luminescence
change in luminescence after EGF (PARD3B): did not show any change
change in luminescence after EGF (MAGI1): decrease in luminescence

RSK1 PBM: PDZ binding motif of the RSK1 C-terminal tail ({Biotin-TTDS}-RRVRKLPSTTL)
interaction detected [4]: did not detect any interaction
BI [5]: 0.17–0.18
effect of phosphorylation on binding (ARHGEF12 PDZ): mostly eliminated
effect of phosphorylation on binding (GRID2IP-2 PDZ [6]): mostly eliminated
effect of phosphorylation on binding (SNX27 PDZ [7]): promoted by phosphorylation
affinity to both states of the RSK1 PBM (PARD3B-1 PDZ [8]): comparable affinities to both states

S1288E: ARHGEF12 mutant mimicking the RSK1 phosphorylation site
decrease of RhoA signal by ARHGEF12 mutation (RhoA): 20%
